SENP7 inh: blocks the human protease SENP7 | Q9BQF6 | recombinant SENP7, Z-RLRGG-aminoluciferin luminescence, 40 min | inhibition, % at 5 µM | 1.5% of 330,000 active;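 active means inhibition above about 50% at the single test dose, limit read from the data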
Platelet DG rel: platelet dense granule release activity; human platelet-rich plasma, SFLLRN dense granule ATP release, luminescence; inhibition, %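 (compounds screened at 7.5 µM in platelet-rich plasma)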; 0.22% of 300,000 active; AID 1663;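 active means mean replicate score, as percent of positive control, at or above 50; inconclusive means mean below 50 but at least one replicate at or above 50; inactive means mean and every replicate below 50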
SENP6 block: inhibitors of human SENP6 protease | 1.8% of 330,000 active | Recombinant SENP6 catalytic domain, aminoluciferin luminescence | AID 2599 | inhibition, % at 10 µM;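 active means inhibition above about 50% at the single tested dose, limit read from the data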
SENP8 block-1: inhibitors of human SENP8 protease; Q96LD8; recombinant SENP8, Nedd8 substrate fluorescence; inhibition, % at 20 µM; 0.64% of 360,000 active; AID 602440; in the data active means inhibition mostly above about 40%, no sharp cut-off; inactive means mostly below about 27%
Target sequence (Q96LD8 whole entry, looked up): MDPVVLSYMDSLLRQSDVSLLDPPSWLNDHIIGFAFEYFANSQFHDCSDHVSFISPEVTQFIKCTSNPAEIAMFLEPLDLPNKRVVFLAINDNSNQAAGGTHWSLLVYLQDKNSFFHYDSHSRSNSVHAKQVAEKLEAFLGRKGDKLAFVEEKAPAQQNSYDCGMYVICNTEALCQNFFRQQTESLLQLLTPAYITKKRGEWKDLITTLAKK
SENP1 FRET inh: blocks the human SENP1 SUMO protease catalytic domain; 0.21% of 360,000 active; Q9P0U3; inhibition, % at 10 µM; recombinant SENP1 catalytic domain, CyPet-SUMO1-YPet FRET cleavage;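 active means inhibition at least 30% at 10 µM, raw YFP signal under a set limit, fluorescence ratio 0.5 to 1.5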
Target sequence (Q9P0U3 419-644 limits assumed): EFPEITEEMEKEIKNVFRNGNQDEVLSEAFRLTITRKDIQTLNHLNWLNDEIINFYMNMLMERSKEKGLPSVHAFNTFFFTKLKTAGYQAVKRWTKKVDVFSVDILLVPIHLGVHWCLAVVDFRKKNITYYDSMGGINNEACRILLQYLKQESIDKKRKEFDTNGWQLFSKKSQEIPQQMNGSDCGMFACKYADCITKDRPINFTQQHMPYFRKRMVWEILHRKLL
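Material – human SENP1 catalytic domain · Input – SENP1 enzyme, 20 pM final · Compound dosing – single concentration of 10 µM compound, 0.5% DMSO final · Timing – enzyme reaction for 50 min at room temperature, dark · Measured by – FRET fluorescence in CFP and YFP emission channels · Control set – no-enzyme wells low, DMSO-plus-enzyme wells high control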
SENP8 block-2: blocks the human protease SENP8; Q96LD8; inhibition, % at 10 µM; 1.2% of 330,000 active; purified SENP8, Z-RLRGG-aminoluciferin cleavage, luminescence; AID 2540; in the data active means inhibition above about 50%
SENP8 inh conf: SENP8 (human) inhibition, single concentration confirmation; shares compounds with SENP8 block-1; purified SENP8, Nedd8-AMC/pro-Nedd8 cleavage fluorescence, 30 min; inhibition, % at 25 µM; 15% of 1,400 active; in the data active means inhibition mostly above about 39%, no sharp cut-off; inactive means mostly below about 34%
Numbers stand for hits; 0 = inactive; ? = inconclusive; - = no result given. A selection: hits, their analogues and other compounds. The true share with any hit is near 2.6%.

SMILES | SENP7 inh | Platelet DG rel | SENP6 block | SENP8 block-1 | SENP1 FRET inh | SENP8 block-2 | SENP8 inh conf
CCN(CC)S(=O)(=O)c1ccc(/C=C/C(=O)Nc2ccc(N3CCOCC3)cc2)cc1 | 0 | 0 | 0 | 42 | 0 | 0 | 0
Cc1nnc(Sc2cc(NCCCO)c([N+](=O)[O-])c3nonc23)s1 | - | 0 | - | 75 | 0 | - | 0
COC(=O)c1ccc(CSc2ccccc2NC(=S)Nc2cccc(C(F)(F)F)c2)o1 | - | - | - | 0 | 0 | - | -
O=C(NCCNC(=O)c1ccco1)c1ccc(F)cc1 | 0 | 0 | 0 | 0 | 0 | 0 | -
Cc1ccc(CN=Cc2[nH]c3ccc(Br)c(Cl)c3c2O)cc1 | 0 | 0 | 0 | 44.5 | 0 | 0 | 0
Cc1nn(Cc2ccc(Cl)cc2)c(C)c1NC(=O)Cn1nc([N+](=O)[O-])c(Cl)c1C | 0 | 0 | 0 | 0 | 0 | 0 | -
CCn1c(C)nc2cc(C(=O)NNS(=O)(=O)c3ccccc3F)ccc21 | 0 | 0 | 0 | 42 | 0 | 0 | 0
CCCCN1C2=C(C(=O)CC(C)(C)C2)C(c2ccccc2)C2=C1c1ccccc1C2=O (stereo not given) | 0 | 0 | 0 | 54 | 0 | 0 | 0
O=[N+]([O-])c1cc(C(F)(F)F)cc([N+](=O)[O-])c1N1CCN(S(=O)(=O)c2ccccc2)CC1 | 0 | 0 | 0 | 40 | 0 | 0 | 0
COc1ccc(C(C(=O)NC(C)(C)C)n2c(=O)c(-c3ccccc3)nc3ccccc32)cc1 (stereo not given) | - | - | - | 0 | 0 | - | -
O=C(O)/C=C/c1coc2ccc(F)cc2c1=O | 0 | 0 | 0 | 0 | 0 | 0 | -
O=C(c1ccccc1C(=O)N1CCN(c2ccccc2)CC1)N1CCN(c2ccccc2)CC1 | 0 | 0 | 0 | 49.2 | 0 | 0 | 0
COc1cccc(N2C(=O)C(CC(=O)Nc3ccc(F)cc3)N(C3CCCCC3)C2=O)c1 (stereo not given) | 0 | 0 | 0 | 46 | 0 | 0 | 0
CCOC(=O)c1c(C)nc2c(c1-c1cc(OC)ccc1OC)C(=O)CC(C)(C)C2 | 0 | 0 | 0 | 43.8 | 0 | 0 | 0
COc1ccc(-c2cc(C(=O)O)c3ccccc3n2)c(OC)c1 | 0 | 0 | 0 | 0 | 0 | 0 | -
CN1CCC2(CC1)N=C(c1ccc(F)cc1)C(=S)N2C(=O)c1ccc(C(C)(C)C)cc1 | 0 | 0 | 0 | 53 | 0 | 0 | 0
C/C=C/c1ccc(OCCCn2cncn2)c(OC)c1 | 0 | 0 | 0 | 47 | 0 | 0 | 0
CCOc1ccc(N=Nc2c(=O)[nH]n3c(=O)c4c([nH]c23)CCCC4)cc1 | 0 | 0 | 0 | 54 | 0 | 0 | 0
CCCCOCCCNC(=O)c1ccc2c(c1)OCO2 | 0 | 0 | 0 | 0 | 0 | 0 | -
CCC(C)[C@H](NC(=O)N1CC(=O)Nc2ccccc21)C(=O)N[C@H](Cc1ccccc1)C(=O)O (stereo not given in full) | 0 | 0 | 0 | 41.1 | 0 | 0 | 0
O=c1[nH]c(CN2CCN(c3ccccn3)CC2)nc2c(Br)cc(Br)cc12 | 0 | 0 | 0 | 44.4 | 0 | 0 | 0
COc1ccccc1NS(=O)(=O)c1ccc(C)c(NC(=O)C2CCCO2)c1 (stereo not given) | 0 | - | 0 | 0 | 0 | 0 | -
O=C(/C=C/c1ccc(Cl)cc1)OCC(=O)c1ccc[nH]1 | 0 | - | 0 | 0 | 0 | 0 | -
COc1ccc(/C=N/N2CCN(Cc3ccc(C)cc3)CC2)cc1Br | 0 | 0 | 0 | 0 | 0 | 0 | -
C[C@H](NC(=O)c1ccccc1)C(=O)OCC(=O)Nc1ccc(Cl)cn1 | - | - | - | 0 | 0 | - | -
SMILES | SENP7 inh | Platelet DG rel | SENP6 block | SENP8 block-1 | SENP1 FRET inh | SENP8 block-2 | SENP8 inh conf
O=C(Nc1nc(=O)c2ccccc2s1)c1ccc(Cl)cc1 | 0 | 0 | 0 | 0 | 0 | 0 | -
COc1ccccc1NC(=O)c1cn(C)c(=O)c2cc(OC)c(OC)cc12 | 0 | 0 | 0 | 42 | 0 | 0 | 63
O=C(N/N=C/c1ccc([N+](=O)[O-])o1)c1ccccc1-n1cccc1 | 0 | 0 | 0 | 42 | 0 | 0 | 0
CC(C)c1ccc(NC(=O)CCc2ccccc2)cc1 | 0 | 0 | 0 | 0 | 0 | 0 | -
CC(=O)Nc1ccccc1NC(=O)C/C(C)=N/NC(=O)c1ccc([N+](=O)[O-])c(Cl)c1 | 0 | 0 | 0 | 40 | 0 | 0 | 0
O=C1C2CCCCC2C(=O)N1c1ccc(NC2CCN(Cc3ccccc3)CC2)c([N+](=O)[O-])c1 (stereo not given) | 0 | 0 | 0 | 44 | 0 | 0 | 0
CCc1cc([N+](=O)[O-])cc(CC)c1N | 0 | 0 | 0 | 45 | 0 | 0 | 0
Cc1ccc(C(=O)C(C)OC(=O)CCN=C2NS(=O)(=O)c3ccccc32)cc1 (stereo not given) | 0 | 0 | 0 | 46 | 0 | 0 | 0
CSCCC(C(=O)NC(C)(C)C)n1c(-c2ccc3c(c2)OCO3)nc2ccccc21 (stereo not given) | - | - | - | 0 | 0 | - | -
Cc1cc(C)nc(N2N=C(C(C)(C)C)CC2=O)n1 | 0 | 0 | 0 | 63 | 0 | 0 | 76
CCCCCc1ccc(-c2cn(Cc3ccc(C(=O)c4ccccc4)cc3)nn2)cc1 | 0 | 0 | 0 | 0 | 0 | 0 | -
Cc1cccc(NS(=O)(=O)c2cc(C(=O)OCC(=O)Nc3cc(C)on3)ccc2C)c1 | 0 | 0 | 0 | 41 | 0 | 0 | 0
Cn1cccc1C(=O)NCc1ccccn1 | 0 | - | 0 | 0 | 0 | 0 | -
CCCOc1ccc(CCC(=O)N/N=C/c2ccco2)cc1 | 0 | 0 | 0 | 44.1 | 0 | 0 | 0
O=C1Nc2ccccc2Oc2cc([N+](=O)[O-])ccc21 | 0 | 0 | 0 | 0 | 0 | 0 | -
O=C(CCN1CCN(c2ccccc2)CC1)N/N=C/c1ccc([N+](=O)[O-])o1 | 0 | 0 | 0 | 55 | 0 | 0 | 0
CCOC(=O)C1=C(C)Nc2ccccc2N/C1=N\S(=O)(=O)c1ccccc1 | 0 | - | 0 | 0 | 0 | 0 | -
Cc1noc(C)c1C(=O)Nc1cccc2ncccc12 | 0 | 0 | 0 | 0 | 0 | 0 | -
c1cncc(-c2nc(-c3cccs3)cs2)c1 | 0 | 0 | 0 | 0 | 0 | 0 | -
COc1cc(C=C(c2nc3ccccc3s2)c2nc3ccccc3s2)cc(OC)c1O | 0 | 0 | 0 | 0 | 0 | 0 | -
O=C(/C=C/c1ccc2c(c1)OCO2)c1ccc(O)cc1O | - | - | - | 40 | 0 | - | 0
Cc1cc(Cl)ccc1NNC(N)=S | 0 | 0 | 0 | 60.7 | 0 | 0 | 0
COc1ccc(C(=O)CSC(=S)N2CCCCC2)cc1 | - | - | - | 0 | 0 | - | -
CCS(=O)(=O)C1=NSC2=NC(=O)/C(=C\c3ccc(OC(=O)c4ccco4)c(OC)c3)C(=N)N21 | 0 | 0 | 0 | 0 | 0 | 0 | -
